{"source": "paper PMC5386783", "about": "(Nature medicine, 2016)", "key": {"[1]": {"tested_on": "ZIKV-induced caspase-3 activity", "assay": "Caspase-3/7 activity assay in ZIKV-infected SNB-19 cells", "format": "cell-based", "conditions": "Homo sapiens, SNB-19, read-out: IC50, caspase activity", "method_in_brief": "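SNB-19 cells (250/well, PDL-coated 1536-well) were grown 16 h at 37 °C/5% CO2, given pin-transferred test compound for 30 min, then ZIKV at 2 FFU/cell for 6 h. Caspase-Glo 3/7 reagent was added for 30 min at room temperature and luminescence read. Uninfected cells were 0% and infected cells 100%. Confirmation used 11-point 1:3 dilutions, n = 3, and IC50 came from curve fits.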"}, "[2]": {"conditions": "cited from earlier work"}, "[3]": {"tested_on": "SNB-19 cells", "assay": "ATP content cell viability assay in ZIKV-infected SNB-19 cells", "format": "cell-based", "conditions": "Homo sapiens, SNB-19, read-out: IC50, cell viability"}, "[4]": {"tested_on": "forebrain-specific hNPCs", "format": "cell-based, human", "method_in_brief": "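Forebrain hNPCs were derived from iPSCs via embryoid bodies, rosettes and neurospheres. Monolayers were exposed to ZIKV FSS-13025 (MOI 0.04–0.08) ± test compound and immunostained 72 h later for ZIKV envelope, cleaved caspase-3 and DAPI; %Cas3+/DAPI cells, mean ± s.e.m., n = 3 cultures, one-way ANOVA. C1–2 iPSC forebrain organoids: exposed on day 18 for 24 h, fresh medium 9 more days, then fixed and immunostained.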"}, "[5]": {"tested_on": "activated caspases", "conditions": "cited from earlier work"}, "[6]": {"conditions": "oral delivery, BID, × 4 days; cited from earlier work"}, "[7]": {"tested_on": "astrocytes", "assay": "Astrocyte viability, compound toxicity", "format": "cell-based", "conditions": "at levels lower than 3 μM", "method_in_brief": "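Cells were seeded in 96-well plates and, one day later, treated with test compound for 24–48 h without virus. Viability was then read with a CellTiter-Glo luminescent ATP substrate.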"}, "[8]": {"tested_on": "ZIKV", "assay": "ZIKV NS1 expression", "format": "cell-based, Zika virus", "conditions": "SNB-19 cells; three strains; dose-dependent", "method_in_brief": "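SNB-19 cells were treated with titrated test compound 1 h before FSS-13025, PRVABC59 or MR766 (MOI 1) and harvested at 24 h for NS1 western blot. NS1/GAPDH bands were normalised to DMSO. Secreted NS1 in the medium after 24 h was measured by NS1 ELISA kit. n = 3 cultures; one-way ANOVA versus DMSO or the 0 μM group.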"}, "[9]": {"tested_on": "ZIKV", "assay": "Time-of-addition experiment in SNB-19 cells", "format": "cell-based, Zika virus", "conditions": "PRVABC59, MOI = 1, 10 μg/ml anti-AXL antibody, 2 μM Niclosamide, 92 μM PHA-690509", "method_in_brief": "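SNB-19 cells received test compound or 10 μg/ml anti-AXL antibody either 1 h before or 4 h after PRVABC59 infection (MOI 1). NS1 was detected by western blot, and NS1/GAPDH band intensities were normalised to DMSO. n = 3 cultures; one-way ANOVA versus DMSO.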"}, "[10]": {"tested_on": "ZIKV", "assay": "Intracellular ZIKV RNA levels", "format": "cell-based, Zika virus", "conditions": "read-out: IC50, intracellular ZIKV RNA levels", "method_in_brief": "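SNB-19 cells, astrocytes or hNPCs (~3×10^5/well, 12-well) were treated with test compound 1 h before ZIKV (MOI 0.5–1) and harvested 24–48 h post-infection. Total RNA (500–1000 ng) was reverse-transcribed with random hexamers. SYBR qPCR used ZIKV NS1 primers, with GAPDH as the endogenous control. Fold change was calculated by ΔΔCT, normalised to control cells.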"}, "[11]": {"tested_on": "ZIKV", "assay": "ZIKV infection and production in hNPCs and astrocytes", "format": "cell-based, Zika virus", "conditions": "PRVABC59", "method_in_brief": "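Astrocytes were treated with test compound 1 h before PRVABC59 (MOI 0.5), fixed 24 h post-infection, and immunostained for ZIKV envelope protein with DAPI. Stained cells were counted. Virus released into culture supernatant was titrated as focus-forming units on Vero cells.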"}, "[12]": {"conditions": "ref WHO http://apps.who.int/medicinedocs/en/d/Jh2922e/3.1.3.html; cited from earlier work"}, "[13]": {"tested_on": "ZIKV", "assay": "ZIKV production from SNB-19 cells, focus-forming unit assay on Vero cells", "format": "cell-based, Zika virus", "conditions": "for concentrations suppressing production of infectious ZIKV particles: PRVABC59, MOI = 0.5, 24 hours post infection"}, "[14]": {"tested_on": "hNPC", "assay": "hNPC proliferation after ZIKV infection with compound treatment", "format": "cell-based, human", "conditions": "ZIKV-infected hNPCs"}, "[15]": {"tested_on": "ZIKV", "assay": "ZIKV production from iPSC-derived human astrocytes, FFU assay", "format": "cell-based, Zika virus", "conditions": "read-out: IC50, ZIKV production upon infection of human astrocytes; PRVABC59"}, "[16]": {"tested_on": "hNPC", "assay": "hNPC proliferation in brain organoids, compound alone without ZIKV", "format": "cell-based, human", "conditions": "PHA-690509 1 μM, Seliciclib 5 μM"}}, "note": "Where “and” joins values, the source holds several entries; their conditions need not be identical. Identical values can stand only once."}
{"smiles": "C[C@H](NC(=O)C(=O)Nc1ccccc1C(C)(C)C)C(=O)N[C@@H](CC(=O)O)C(=O)COc1c(F)c(F)cc(F)c1F", "note": "[Emricasan]", "values": [{"measurement": "IC50", "setting": "[1]", "result": "0.13 to 0.9", "unit": "µM"}, {"measurement": "tolerability in human trials", "setting": "[2]", "result": "well tolerated in human trials without significant adverse events"}, {"measurement": "IC50", "setting": "[3]", "result": "0.13 to 0.9", "unit": "µM"}, {"measurement": "suppression of ZIKV replication (ZIKV antigen)", "setting": "[4]; 2D and 3D cultures", "result": "does not suppress ZIKV replication"}, {"measurement": "number of active (cleaved) caspase-3-expressing forebrain-specific hNPCs", "setting": "[4]; infected by FSS13025, monolayer and 3D organoid cultures", "result": "reduced"}, {"measurement": "activity against activated caspases in vitro", "setting": "[5]", "result": "sub-to nano-molar activity"}, {"measurement": "maximum concentration in human blood", "setting": "[6]", "result": "2.36 μg/ml and 4.15 μM"}, {"measurement": "overall concentration in human blood", "setting": "[6]", "result": "1.90 μg/ml and 3.35 μM"}]}
{"smiles": "O=C(Nc1ccc([N+](=O)[O-])cc1Cl)c1cc(Cl)ccc1O", "note": "[Niclosamide]", "values": [{"measurement": "toxicity, astrocyte viability", "setting": "[7]", "result": "minimal toxicity"}, {"measurement": "inhibition of ZIKV as measured by NS1 expression", "setting": "[8]", "result": "inhibited all three strains of ZIKV"}, {"measurement": "inhibition of ZIKV infection by time of addition", "setting": "[9]", "result": "effectively inhibited ZIKV infection when added either 1 hour before or 4 hours after virus inoculation"}, {"measurement": "IC50", "setting": "[10]; Zika virus", "result": 0.37, "unit": "µM"}, {"measurement": "ZIKV infection and production in hNPCs and astrocytes", "setting": "[11]", "result": "inhibited ZIKV infection and production"}, {"measurement": "mutagenic, teratogenic or embryotoxic potential", "setting": "[12]", "result": "not been shown to be mutagenic, teratogenic or embryotoxic"}, {"measurement": "concentrations suppressing production of infectious ZIKV particles", "setting": "[13]", "result": "sub-micromolar concentrations"}]}
{"smiles": "CC(=O)Nc1ccc([C@H](C)C(=O)Nc2ncc(C(C)C)s2)cc1", "note": "[PHA-690509]", "values": [{"measurement": "rescue of ZIKV-induced reduction in hNPC proliferation", "setting": "[14]", "result": "partially rescued"}, {"measurement": "toxicity, astrocyte viability", "setting": "[7]", "result": "minimal toxicity"}, {"measurement": "inhibition of ZIKV as measured by NS1 expression", "setting": "[8]", "result": "inhibited all three strains of ZIKV"}, {"measurement": "inhibition of ZIKV infection by time of addition", "setting": "[9]", "result": "effectively inhibited ZIKV infection when added either 1 hour before or 4 hours after virus inoculation"}, {"measurement": "IC50", "setting": "[10]", "result": 1.72, "unit": "µM"}, {"measurement": "IC50", "setting": "[15]", "result": "~0.2", "unit": "µM"}, {"measurement": "ZIKV infection and production in hNPCs and astrocytes", "setting": "[11]", "result": "inhibited ZIKV infection and production"}, {"measurement": "concentrations suppressing production of infectious ZIKV particles", "setting": "[13]", "result": "sub-micromolar concentrations"}]}
{"smiles": "CC(C)c1nn(-c2c(Cl)cccc2Cl)c2nc(Cc3ccc(OCCO)cc3)[nH]c(=O)c12", "note": "[RGB-286147]", "values": [{"measurement": "IC50", "setting": "[13]; read-out: IC50, ZIKV production", "result": 0.027, "unit": "µM"}]}
{"smiles": "CC[C@H](CO)Nc1nc(NCc2ccccc2)c2ncn(C(C)C)c2n1", "note": "[Seliciclib]", "values": [{"measurement": "rescue of ZIKV-induced reduction in hNPC proliferation", "setting": "[14]", "result": "partially rescued"}, {"measurement": "effect of treatment alone on hNPC proliferation in brain organoids", "setting": "[16]", "result": "minimal effect"}]}
